In experiment [1] the target is T1, Prostaglandin E synthase (Homo sapiens, UniProt O14684).
T1 sequence (O14684 whole entry): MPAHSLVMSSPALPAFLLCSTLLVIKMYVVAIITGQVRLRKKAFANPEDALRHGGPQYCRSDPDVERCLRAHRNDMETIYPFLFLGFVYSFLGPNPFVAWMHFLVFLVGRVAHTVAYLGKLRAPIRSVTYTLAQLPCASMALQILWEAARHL
Description: Inhibition of human mPGES1 assessed as PGE2 level after 41 sec by ELISA. The essentials:
(§1)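 Enzyme in 100 mM potassium phosphate pH 6.2 with 2.5 mM glutathione, compound added in DMSO. Reaction started with PGH2 (final 2 µM), stopped with 2.5 mM FeCl2, diluted 120-fold into ELISA buffer. PGE2 by ELISA against a standard curve. % control set between reference-inhibited and enzyme-only controls; IC50 by 4-parameter log fit of duplicate data.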

Experiment [2] addresses T1, Prostaglandin E synthase. Description: Inhibition of human mPGES1 in IL1-beta treated human FF cells assessed as blockade of PGH2 to PGE2 conversion after 50 mins by ELISA. In kind it is cell-based. The essentials: (§2)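 Human fetal fibroblasts in DMEM/15% FBS at 37 °C, 5% CO2; after 20–24 h, stimulated 20–24 h with 1 ng/mL IL-1β, washed, compound 50 min in serum-free DMEM, then 10 µM arachidonic acid 10 min. PGE2 by ELISA. For PGF2α, SnCl2 added after compound for 10 min before arachidonic acid. IC50 from duplicate data.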

The target of experiment [3] is T2, Prostaglandin G/H synthase 2 (Homo sapiens, UniProt P35354).
T2 sequence (P35354 whole entry): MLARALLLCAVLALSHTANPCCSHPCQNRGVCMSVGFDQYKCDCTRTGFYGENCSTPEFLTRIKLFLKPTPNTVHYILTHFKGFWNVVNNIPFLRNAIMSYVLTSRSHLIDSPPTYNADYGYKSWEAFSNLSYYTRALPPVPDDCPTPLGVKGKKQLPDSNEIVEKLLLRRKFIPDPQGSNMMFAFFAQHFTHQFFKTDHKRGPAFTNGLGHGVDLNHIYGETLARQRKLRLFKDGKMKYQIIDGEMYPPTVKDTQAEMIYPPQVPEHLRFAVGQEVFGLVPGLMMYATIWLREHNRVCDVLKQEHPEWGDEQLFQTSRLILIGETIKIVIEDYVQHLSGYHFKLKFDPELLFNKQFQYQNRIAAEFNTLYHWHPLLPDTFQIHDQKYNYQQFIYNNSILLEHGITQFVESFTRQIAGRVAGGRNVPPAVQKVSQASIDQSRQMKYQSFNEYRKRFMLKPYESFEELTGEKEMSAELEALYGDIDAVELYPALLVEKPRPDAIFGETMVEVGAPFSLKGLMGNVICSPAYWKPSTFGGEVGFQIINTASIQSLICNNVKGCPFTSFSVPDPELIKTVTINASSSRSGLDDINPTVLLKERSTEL
As to the kind of experiment: Inhibition of human COX2 in IL1-beta treated human FF cells assessed as blockade of SnCl2-mediated PGH2 to PGF2alpha conversion after 50 mins by ELISA. Type of experiment: cell-based. An outline of the steps: as §2
On the technique in general: ELISA stands for enzyme-linked immunosorbent assay.

Experiment [4] deals with T3, Prostaglandin G/H synthase 1 (Homo sapiens, UniProt P23219). As to the kind of experiment: Inhibition of COX1.
T3 sequence (P23219 whole entry): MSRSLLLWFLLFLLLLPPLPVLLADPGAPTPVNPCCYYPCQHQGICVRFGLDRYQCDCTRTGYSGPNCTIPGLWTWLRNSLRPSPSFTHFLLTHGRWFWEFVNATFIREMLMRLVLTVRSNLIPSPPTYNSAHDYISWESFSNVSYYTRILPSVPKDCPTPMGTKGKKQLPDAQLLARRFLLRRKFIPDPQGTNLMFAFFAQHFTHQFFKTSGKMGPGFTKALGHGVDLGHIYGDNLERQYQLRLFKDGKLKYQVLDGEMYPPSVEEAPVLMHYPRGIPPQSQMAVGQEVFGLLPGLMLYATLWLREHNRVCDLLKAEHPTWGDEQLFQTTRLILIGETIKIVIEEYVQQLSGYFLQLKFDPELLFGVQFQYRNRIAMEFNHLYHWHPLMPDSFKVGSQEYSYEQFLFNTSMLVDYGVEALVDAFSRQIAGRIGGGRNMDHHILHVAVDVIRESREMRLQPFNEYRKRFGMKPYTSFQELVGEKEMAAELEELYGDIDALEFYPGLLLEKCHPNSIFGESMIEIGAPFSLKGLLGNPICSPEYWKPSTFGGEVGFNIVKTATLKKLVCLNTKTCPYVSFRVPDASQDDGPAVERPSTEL
The target of experiment [5] is T4, Prostaglandin G/H synthase 2 (Homo sapiens) (UniProt P35354).
T4 sequence (whole entry): T2 sequence (P35354 whole entry)
As to the kind of experiment: Inhibition of COX2.

Experiment [6] has as its target T3, Prostaglandin G/H synthase 1. As to the kind of experiment: Inhibition of human recombinant COX1.
Experiment [7] addresses T2, Prostaglandin G/H synthase 2. As to the kind of experiment: Inhibition of human recombinant COX2.
Experiment [8] is described as follows: Inhibition of rat mPGES1.
For experiment [9], the target named is T1, Prostaglandin E synthase. Description: Inhibition of mPGES1. The essentials:
as §1

The IC50 is the midpoint of a concentration-inhibition curve. For `O=C(Nc1ccc(Oc2ccc(Cl)cc2)cc1)C1=C(O)c2ccccc2S(=O)(=O)N1`, the IC50 in experiment [1] turned out to be 0.53 µM; in experiment [2] it was 6.73 µM; in experiment [3] it was 70 µM.

In the case of `O=C(Nc1ccc(Nc2ccc(Cl)cc2)cc1)C1=C(O)c2ccccc2S(=O)(=O)N1`, the values for the IC50 in [1], in [2] and in experiment [3] were 0.15 µM, 4.24 µM and over 100 µM, respectively.

Regarding `O=C(Nc1ccc(-c2ccccc2)cc1)C1=C(O)c2ccccc2S(=O)(=O)N1`, the IC50 was 3.13 µM in experiment [1], 6.73 µM in [2] and 92.6 µM in experiment [3].

Turning to `O=C(Nc1ccc(-c2ccc(Cl)c(Cl)c2)cn1)C1=C(O)c2ccccc2S(=O)(=O)N1`, the half-inhibitory concentration (IC50) in [1] is 65.6 µM.

Turning to `O=C(Nc1ccc(CCc2ccc(Cl)c(Cl)c2)cc1)C1=C(O)c2ccccc2S(=O)(=O)N1`, the IC50 in [1] is 0.11 µM; in [2], 0.46 µM; in experiment [3] it was over 68 µM; in experiment [6], 489 µM; in experiment [7] it was 467 µM. The INH in experiment [4] and in experiment [5] was over 50 µM throughout.

`O=C(Nc1ccc(-c2ccc(Cl)c(Cl)c2)cc1)C1=C(O)c2ccc(O)cc2S(=O)(=O)N1`: in [1], the concentration for half-maximal inhibition (IC50) amounted to 0.18 µM.

With `CN1C(C(=O)Nc2ccc(-c3ccc(Cl)c(Cl)c3)cc2)=C(O)c2ccccc2S1(=O)=O`, the half-maximal inhibitory concentration (IC50) in experiment [1] turned out to be 0.28 µM; in [2], 2.04 µM.

With `O=C(Nc1ccccc1CCc1ccc(Cl)c(Cl)c1)C1=C(O)c2ccccc2S(=O)(=O)C1`, the values for the half-maximal inhibitory concentration (IC50) in experiment [1], in experiment [2] and in experiment [3] were 1.68 µM, 3.4 µM and over 90 µM, respectively.

Consider `CC(C)c1ccc2c(c1)c(SC(C)(C)C)c(CC(C)(C)C(=O)O)n2Cc1ccc(Cl)cc1`, for which half-maximal inhibition in experiment [8] (IC50) required 3.2 µM.

Regarding `O=C(CNS(=O)(=O)c1ccccc1C(=O)O)Nc1ccc(-c2ccc(Cl)c(Cl)c2)cc1`, the IC50 in [1] was 5.76 µM; in [2] it was 37.6 µM; in experiment [3] it was over 100 µM.

As to `Cc1ccc(-c2ccc(NC(=O)C3=C(O)c4ccccc4S(=O)(=O)N3)cc2)cc1`, the IC50 is under 0.07 µM in experiment [1], 2.24 µM in [2] and over 100 µM in experiment [3].

For the compound `Cc1ccc(-c2ccc(NC(=O)C3=C(O)c4ccccc4S(=O)(=O)N3)cc2)cc1C`, the IC50 is under 0.026 µM in experiment [1], under 0.75 µM in experiment [2] and over 57.7 µM in experiment [3].

Consider `O=C(Nc1ccc(-c2ccc(Cl)cc2Cl)cn1)C1=C(O)c2ccccc2S(=O)(=O)N1`, for which, in [1], the IC50 was determined as 11.7 µM.

As to `O=C(CNS(=O)(=O)c1ccccc1CO)Nc1ccc(-c2ccc(Cl)c(Cl)c2)cc1`, in experiment [1], the concentration for half-maximal inhibition (IC50) stood at 29.6 µM.

`O=C(Nc1ccc(-c2ccc(Cl)c(Cl)c2)nc1)C1=C(O)c2ccccc2S(=O)(=O)N1`: the half-inhibitory concentration (IC50) in [1] worked out at 0.16 µM; in experiment [2] it was 0.69 µM; in experiment [3], 33.7 µM.

As to `O=C(Nc1cccc(C(=O)c2ccc(Cl)cc2)c1)C1=C(O)c2ccccc2S(=O)(=O)N1`, the figures for the IC50 in experiment [1], in experiment [2] and in [3] were 3.91 µM, 2.16 µM and 95.3 µM, respectively.

In the case of `O=C(Nc1ccc(-c2ccc(Cl)c(Cl)c2)cc1)C1NS(=O)(=O)c2ccccc2C1O` (stereo not given), the IC50 in experiment [1] is 0.19 µM; in experiment [2] it was 0.67 µM; in experiment [3], over 100 µM; in [6], over 50 µM; in experiment [7], over 50 µM.

`O=C(Nc1ccc(-c2ccc(Cl)nc2)cc1)C1=C(O)c2ccccc2S(=O)(=O)N1`: the IC50 in experiment [1] came to 12.7 µM.

For the compound `N#Cc1ccc(-c2ccc(NC(=O)C3=C(O)c4ccccc4S(=O)(=O)N3)cc2)cc1`, in experiment [1], the IC50 came to 3.96 µM.

For the compound `O=C(Nc1ccc(-c2ccc(Cl)cc2)cc1)C1=C(O)c2ccccc2S(=O)(=O)N1`, the IC50 in experiment [1] was determined as 0.29 µM; in experiment [2] it was 1.45 µM; in [3], 33.7 µM.

On to `COc1ccc2c(c1)S(=O)(=O)NC(C(=O)Nc1ccc(-c3ccc(Cl)c(Cl)c3)cc1)=C2O`, for which, in experiment [1], the 50% inhibitory concentration (IC50) is 3.05 µM.

On to `Fc1cccc(Cl)c1-c1nc(-c2ccc(C#Cc3ccc(C(F)(F)F)cc3)nc2)c(Br)[nH]1`, for which, in experiment [9], the half-inhibitory concentration (IC50) came out at 0.0008 µM.

Turning to `O=C(Nc1ccc(C(=O)c2ccc(Cl)cc2)c(Cl)c1)C1=C(O)c2ccccc2S(=O)(=O)N1`, the half-maximal inhibitory concentration (IC50) amounted to 0.11 µM in [1], 1.14 µM in experiment [2] and 95.6 µM in experiment [3].

As to `COc1ccc(-c2ccc(NC(=O)C3=C(O)c4ccccc4S(=O)(=O)N3)cc2)cc1OC`, the IC50 in experiment [1] turned out to be 32.2 µM.

Regarding `O=C(Nc1ccc(-c2cccc(Cl)c2Cl)cc1)C1=C(O)c2ccccc2S(=O)(=O)N1`, the concentration for half-maximal inhibition (IC50) in [1] is 0.038 µM; in [2] it was under 0.92 µM; in [3], 44.4 µM.

Consider `COc1ccc2c(c1)C(O)=C(C(=O)Nc1ccc(-c3ccc(Cl)c(Cl)c3)cc1)NS2(=O)=O`, for which the results for the IC50 in [1], in experiment [2] and in [3] were 0.69 µM, 1.29 µM and over 100 µM, respectively.

`O=C(Nc1ccc(-c2ccc(Cl)c(Cl)c2)cc1)C1=C(O)c2cc(O)ccc2S(=O)(=O)N1`: the 50% inhibitory concentration (IC50) is 0.098 µM in experiment [1], 1.45 µM in experiment [2] and over 100 µM in experiment [3].

Take `O=C(Nc1ccc(-c2cccc(Cl)c2)cc1)C1=C(O)c2ccccc2S(=O)(=O)N1`: the 50% inhibitory concentration (IC50) in [1] stood at 0.86 µM; in experiment [2], 3.44 µM; in [3], 74.7 µM.

For `Cc1cccc(-c2ccc(NC(=O)C3=C(O)c4ccccc4S(=O)(=O)N3)cc2)c1C`, the IC50 in experiment [1] was 1 µM; in experiment [2], 6.59 µM; in experiment [3], 94.7 µM.

Regarding `O=C(Nc1ccc(-c2ccc(Cl)cc2Cl)cc1)C1=C(O)c2ccccc2S(=O)(=O)N1`, the concentration for half-maximal inhibition (IC50) was 0.043 µM in experiment [1], under 0.76 µM in experiment [2] and over 74.8 µM in experiment [3].

Source of the values: ChEMBL document CHEMBL1154975, “Selective inducible microsomal prostaglandin E(2) synthase-1 (mPGES-1) inhibitors derived from an oxicam template” (Bioorg Med Chem Lett, 2010).
